According to ChEMBL document CHEMBL5653618 (ACS Med Chem Lett, 2010):
Activity calls are given as the source filed them. The rule behind the calls is not given here.

Tests used:
[1] = Aqueous solubility of compound; assay type: physicochemical; details: buffer
[2] = Inhibition of Akt phosphorylation at S473 residue (unknown origin) by cell based analysis; details: Homo sapiens
[3] = biological target: Phosphatidylinositol 4,5-bisphosphate 3-kinase catalytic subunit alpha isoform (Homo sapiens, UniProt P42336); assay: Inhibition of PI3Kalpha (unknown origin) using PIP2 as substrate preincubated for 15 mins followed by substrate addition and measured after 1 hr in presence of ATP by HTRF assay
Sequence of Phosphatidylinositol 4,5-bisphosphate 3-kinase catalytic subunit alpha isoform (P42336 whole entry, canonical isoform): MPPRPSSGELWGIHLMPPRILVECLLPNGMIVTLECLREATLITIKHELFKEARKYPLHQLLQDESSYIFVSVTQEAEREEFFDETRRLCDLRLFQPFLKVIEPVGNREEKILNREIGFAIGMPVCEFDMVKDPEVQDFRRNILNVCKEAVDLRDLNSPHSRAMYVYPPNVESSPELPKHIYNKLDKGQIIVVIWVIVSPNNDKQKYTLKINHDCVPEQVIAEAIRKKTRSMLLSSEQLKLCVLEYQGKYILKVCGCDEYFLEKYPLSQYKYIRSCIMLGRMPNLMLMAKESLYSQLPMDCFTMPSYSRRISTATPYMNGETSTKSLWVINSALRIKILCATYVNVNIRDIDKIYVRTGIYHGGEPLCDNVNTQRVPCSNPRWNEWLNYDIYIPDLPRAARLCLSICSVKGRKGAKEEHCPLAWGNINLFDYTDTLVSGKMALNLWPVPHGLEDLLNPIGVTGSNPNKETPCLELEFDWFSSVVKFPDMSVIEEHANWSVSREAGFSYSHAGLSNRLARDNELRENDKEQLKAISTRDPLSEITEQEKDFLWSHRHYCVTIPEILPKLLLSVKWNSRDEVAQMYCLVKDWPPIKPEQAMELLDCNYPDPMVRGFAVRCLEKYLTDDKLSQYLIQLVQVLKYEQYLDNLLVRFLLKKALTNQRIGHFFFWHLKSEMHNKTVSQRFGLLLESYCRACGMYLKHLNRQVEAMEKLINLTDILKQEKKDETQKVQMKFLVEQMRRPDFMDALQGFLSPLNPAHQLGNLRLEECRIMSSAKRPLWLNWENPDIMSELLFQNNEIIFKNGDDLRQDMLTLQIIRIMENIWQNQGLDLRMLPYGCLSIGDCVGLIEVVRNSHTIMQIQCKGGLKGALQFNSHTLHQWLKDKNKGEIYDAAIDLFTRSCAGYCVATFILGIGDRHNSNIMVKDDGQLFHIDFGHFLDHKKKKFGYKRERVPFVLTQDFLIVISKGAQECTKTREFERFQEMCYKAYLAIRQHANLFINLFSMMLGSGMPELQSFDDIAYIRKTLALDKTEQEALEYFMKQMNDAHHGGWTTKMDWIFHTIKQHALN

[4] = Dose normalized AUC in rat at 2.1 mg/kg, po measured upto 24 hrs by HPLC/MS/MS analysis; assay type: ADME, organism-based; details: in vivo
[5] = biological target: Cytochrome P450 3A4 (Homo sapiens, UniProt P08684); assay: Inhibition of CYP3A4 (unknown origin)
Sequence of Cytochrome P450 3A4 (P08684 whole entry): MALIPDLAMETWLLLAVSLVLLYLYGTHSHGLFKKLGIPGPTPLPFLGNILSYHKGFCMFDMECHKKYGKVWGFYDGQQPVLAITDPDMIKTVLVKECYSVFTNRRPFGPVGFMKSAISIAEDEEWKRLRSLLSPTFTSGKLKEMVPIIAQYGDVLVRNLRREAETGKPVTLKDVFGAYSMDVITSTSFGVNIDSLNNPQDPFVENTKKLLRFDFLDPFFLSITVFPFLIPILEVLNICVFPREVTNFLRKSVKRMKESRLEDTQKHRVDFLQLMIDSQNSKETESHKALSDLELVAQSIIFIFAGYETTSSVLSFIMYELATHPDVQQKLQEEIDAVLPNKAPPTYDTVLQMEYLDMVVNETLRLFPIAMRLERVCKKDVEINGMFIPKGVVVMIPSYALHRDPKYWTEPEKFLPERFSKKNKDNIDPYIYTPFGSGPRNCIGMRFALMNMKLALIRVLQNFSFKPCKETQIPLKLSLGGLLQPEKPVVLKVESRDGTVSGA

[6] = test system: T47D; assay: Induction of cell cycle arrest in human T47D cells assessed as accumulation in G1 phase; assay type: functional, cell-based
[7] = test system: BT-474; assay: Antitumor activity against human BT-474 cells xenografted in po dosed mouse assessed as tumor growth inhibition administered 5 times a week for 3 weeks; assay type: functional, organism-based; details: dose 0.3-3 mg/kg
[8] = Half life in mouse at 0.6 mg/kg, iv by HPLC/MS/MS analysis; assay type: ADME, organism-based; details: in vivo
[9] = Oral bioavailability in rat at 2.1 mg/kg by HPLC/MS/MS analysis; assay type: ADME, organism-based; details: in vivo
[10] = test system: BT-474; assay: Antitumor activity against human BT-474 cells xenografted in mouse assessed as decrease in pAKT level at 300 microg/kg, po measured after 10 hrs; assay type: functional; set-up: scale not given: the % may be the effect or the level left; details: dose 300 µg/kg
Outline: (§1)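 Mice bearing BT474 human tumour xenografts got one oral dose of 300 μg/kg. Tumour pAKT was read as the pAKT/total AKT ratio and compared with control. Sampling ran over a 24 h time course.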

[11] = Oral bioavailability in dog at 0.5 mg/kg by HPLC/MS/MS analysis; assay type: ADME, organism-based, Canis lupus familiaris; details: in vivo
[12] = test system: BT-474; assay: Antitumor activity against human BT-474 cells xenografted in mouse assessed as decrease in pAKT level at 300 microg/kg, po measured after 4 hrs; assay type: functional; set-up: scale not given: the % may be the effect or the level left; details: dose 300 µg/kg; outline: as §1
[13] = biological target: T1, Cytochrome P450 1A2 (Homo sapiens, UniProt P05177); assay: Inhibition of CYP1A2 (unknown origin)
T1 sequence (P05177 whole entry): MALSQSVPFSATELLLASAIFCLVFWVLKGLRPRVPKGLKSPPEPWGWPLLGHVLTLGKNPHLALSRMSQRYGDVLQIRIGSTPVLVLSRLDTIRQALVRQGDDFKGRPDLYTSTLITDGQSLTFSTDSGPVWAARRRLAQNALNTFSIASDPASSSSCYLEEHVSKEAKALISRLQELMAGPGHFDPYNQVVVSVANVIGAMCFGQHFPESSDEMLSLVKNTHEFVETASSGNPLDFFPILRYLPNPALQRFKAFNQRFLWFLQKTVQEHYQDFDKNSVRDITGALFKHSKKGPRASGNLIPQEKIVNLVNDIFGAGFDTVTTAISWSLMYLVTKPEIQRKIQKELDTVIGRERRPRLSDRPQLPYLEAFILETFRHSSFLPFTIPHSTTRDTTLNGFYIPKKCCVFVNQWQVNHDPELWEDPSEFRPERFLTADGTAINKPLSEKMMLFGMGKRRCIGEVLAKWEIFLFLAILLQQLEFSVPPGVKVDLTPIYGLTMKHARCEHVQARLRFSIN

[14] = Half life in dog at 0.1 mg/kg, iv by HPLC/MS/MS analysis; assay type: ADME, organism-based, Canis lupus familiaris; details: in vivo
[15] = Toxicity in mouse xenografted with human BT-474 cells assessed as tolerability at 3 mg/kg, po administered 5 times a week for 3 weeks; assay type: organism-based; details: in vivo, 504 h
[16] = Dose normalized AUC in mouse at 2.6 mg/kg, po by HPLC/MS/MS analysis; assay type: ADME, organism-based; details: in vivo
[17] = Half life in monkey at 0.1 mg/kg, iv by HPLC/MS/MS analysis; assay type: ADME, organism-based, Macaca mulatta; details: rhesus monkey, in vivo
[18] = test system: BT-474; assay: Antitumor activity against human BT-474 cells xenografted in mouse assessed as decrease in pAKT level at 300 microg/kg, po measured after 6 hrs; assay type: functional; set-up: scale not given: the % may be the effect or the level left; details: dose 300 µg/kg; outline: as §1
[19] = Dose normalized AUC in monkey at 0.6 mg/kg, po by HPLC/MS/MS analysis; assay type: ADME, organism-based, Macaca mulatta; details: rhesus monkey, in vivo
[20] = test system: T47D; assay: Antiproliferative activity against human T47D cells assessed as inhibition of cell growth measured after 72 hrs by CellTiter-Glo assay; assay type: functional, cell-based
[21] = test system: BT-474; assay: Antitumor activity against human BT-474 cells xenografted in mouse assessed as decrease in pAKT level at 300 microg/kg, po measured after 2 hrs; assay type: functional; set-up: scale not given: the % may be the effect or the level left; details: dose 300 µg/kg; outline: as §1
[22] = test system: BT-474; assay: Antitumor activity against human BT-474 cells xenografted in mouse assessed as decrease in pAKT level at 300 microg/kg, po measured after 1 hr; assay type: functional; set-up: scale not given: the % may be the effect or the level left; details: dose 300 µg/kg; outline: as §1
[23] = organism: Homo sapiens; assay: Inhibition of p70S6K (unknown origin)
[24] = Dose normalized AUC in dog at 0.5 mg/kg, po by HPLC/MS/MS analysis; assay type: ADME, organism-based, Canis lupus familiaris; details: in vivo
[25] = Volume of distribution at steady state in mouse at 0.6 mg/kg, iv by HPLC/MS/MS analysis; assay type: ADME, organism-based; details: in vivo, read-out: Vdss
[26] = Oral bioavailability in monkey at 0.6 mg/kg by HPLC/MS/MS analysis; assay type: ADME, organism-based, Macaca mulatta; details: rhesus monkey, in vivo
[27] = Clearance in monkey at 0.1 mg/kg, iv by HPLC/MS/MS analysis; assay type: ADME, organism-based, Macaca mulatta; details: rhesus monkey, in vivo
[28] = Clearance in dog at 0.1 mg/kg, iv by HPLC/MS/MS analysis; assay type: ADME, organism-based, Canis lupus familiaris; details: in vivo
[29] = test system: BT-474; assay: Antiproliferative activity against human BT-474 cells assessed as inhibition of cell growth measured after 72 hrs by CellTiter-Glo assay; assay type: functional, cell-based; details: BT-474, 72 h
[30] = organism: Homo sapiens; assay: Inhibition of Akt phosphorylation at T308 residue (unknown origin) by cell based analysis
[31] = Oral bioavailability in mouse at 2.6 mg/kg by HPLC/MS/MS analysis; assay type: ADME, organism-based; details: in vivo
[32] = Volume of distribution at steady state in dog at 0.1 mg/kg, iv by HPLC/MS/MS analysis; assay type: ADME, organism-based, Canis lupus familiaris; details: in vivo, read-out: Vdss
[33] = biological target: Cytochrome P450 2C19 (Homo sapiens, UniProt P33261); assay: Inhibition of CYP2C19 (unknown origin)
Sequence of Cytochrome P450 2C19 (P33261 whole entry): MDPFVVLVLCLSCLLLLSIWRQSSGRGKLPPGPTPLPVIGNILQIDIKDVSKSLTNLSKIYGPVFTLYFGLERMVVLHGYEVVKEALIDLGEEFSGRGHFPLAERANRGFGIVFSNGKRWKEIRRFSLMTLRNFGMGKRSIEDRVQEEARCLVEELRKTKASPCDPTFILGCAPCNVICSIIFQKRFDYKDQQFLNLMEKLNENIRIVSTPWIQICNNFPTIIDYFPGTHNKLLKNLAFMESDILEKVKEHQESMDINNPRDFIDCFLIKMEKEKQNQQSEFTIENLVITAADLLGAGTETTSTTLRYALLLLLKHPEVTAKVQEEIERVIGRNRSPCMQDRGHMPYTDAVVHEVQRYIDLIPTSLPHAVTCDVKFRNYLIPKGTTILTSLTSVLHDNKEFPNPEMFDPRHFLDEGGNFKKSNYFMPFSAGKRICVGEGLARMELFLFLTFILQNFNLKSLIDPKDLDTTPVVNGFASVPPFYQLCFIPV

[34] = Half life in rat at 0.4 mg/kg, iv by HPLC/MS/MS analysis; assay type: ADME, organism-based; details: in vivo
[35] = biological target: DNA-dependent protein kinase catalytic subunit (Homo sapiens, UniProt P78527); assay: Inhibition of DNA-PK (unknown origin)
[36] = biological target: Cytochrome P450 2C9 (Homo sapiens, UniProt P11712); assay: Inhibition of CYP2C9 (unknown origin)
Sequence of Cytochrome P450 2C9 (P11712 whole entry): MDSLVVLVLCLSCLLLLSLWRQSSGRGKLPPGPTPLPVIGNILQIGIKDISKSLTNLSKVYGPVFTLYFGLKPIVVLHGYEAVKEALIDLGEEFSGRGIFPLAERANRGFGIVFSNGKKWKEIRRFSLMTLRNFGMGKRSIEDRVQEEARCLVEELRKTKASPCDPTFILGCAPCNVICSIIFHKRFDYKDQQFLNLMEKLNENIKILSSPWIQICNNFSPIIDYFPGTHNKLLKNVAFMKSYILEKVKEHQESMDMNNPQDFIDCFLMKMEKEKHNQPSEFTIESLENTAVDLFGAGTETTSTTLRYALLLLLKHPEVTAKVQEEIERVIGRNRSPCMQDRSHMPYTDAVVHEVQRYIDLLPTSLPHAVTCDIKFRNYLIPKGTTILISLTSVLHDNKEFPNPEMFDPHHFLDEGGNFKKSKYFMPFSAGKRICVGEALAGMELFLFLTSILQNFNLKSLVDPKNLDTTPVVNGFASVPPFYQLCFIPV

[37] = Inhibition of Akt phosphorylation at S473 residue in human T47D cells by cell based assay
Outline: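 Cellular mechanistic assay in T47D and BT474 cancer cells measuring loss of intracellular AKT phosphorylation at S473.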

[38] = Clearance in mouse at 0.6 mg/kg, iv by HPLC/MS/MS analysis; assay type: ADME, organism-based; details: in vivo
[39] = test system: BT-474; assay: Induction of cell cycle arrest in human BT-474 cells assessed as accumulation in G1 phase; assay type: functional, cell-based
[40] = Volume of distribution at steady state in rat at 0.4 mg/kg, iv by HPLC/MS/MS analysis; assay type: ADME, organism-based; details: in vivo, read-out: Vdss
[41] = Volume of distribution at steady state in monkey at 0.1 mg/kg, iv by HPLC/MS/MS analysis; assay type: ADME, organism-based, Macaca mulatta; details: rhesus monkey, in vivo, read-out: Vdss
[42] = biological target: Cytochrome P450 2D6 (Homo sapiens, UniProt P10635); assay: Inhibition of CYP2D6 (unknown origin)
Sequence of Cytochrome P450 2D6 (P10635 whole entry): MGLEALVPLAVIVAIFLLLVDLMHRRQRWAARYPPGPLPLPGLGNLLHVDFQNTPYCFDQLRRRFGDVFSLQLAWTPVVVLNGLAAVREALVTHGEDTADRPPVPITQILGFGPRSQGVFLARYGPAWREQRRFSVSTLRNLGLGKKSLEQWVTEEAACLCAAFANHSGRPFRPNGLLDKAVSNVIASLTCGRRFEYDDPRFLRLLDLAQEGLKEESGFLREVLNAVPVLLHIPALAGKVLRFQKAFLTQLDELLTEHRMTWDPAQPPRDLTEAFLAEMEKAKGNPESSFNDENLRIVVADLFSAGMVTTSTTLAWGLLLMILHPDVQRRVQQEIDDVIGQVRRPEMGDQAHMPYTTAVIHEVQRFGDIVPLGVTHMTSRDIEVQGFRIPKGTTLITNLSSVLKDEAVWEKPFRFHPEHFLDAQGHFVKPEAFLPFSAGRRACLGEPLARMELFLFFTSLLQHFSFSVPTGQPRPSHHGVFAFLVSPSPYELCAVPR

[43] = Clearance in rat at 0.4 mg/kg, iv by HPLC/MS/MS analysis; assay type: ADME, organism-based; details: in vivo

SMILES: c1cc(-c2ccnc3ccc(-c4cnc5[nH]ncc5c4)cc23)ccn1
- solubility [1]: Insoluble
- IC50 [2]: 76 nM
- IC50 [3]: 7 nM

SMILES: Nc1ncc(-c2ccc3nccc(-c4ccncc4)c3c2)cc1S(N)(=O)=O
- solubility [1]: Soluble
- IC50 [2]: 49 nM
- IC50 [3]: 10 nM

SMILES: Nc1ncc(-c2ccc3nccc(-c4ccncc4)c3c2)cc1S(=O)(=O)Nc1ccc(F)cc1F
- AUC/dose [4]: 250 ng·h/mL/mg/kg
- IC50 [2]: 63 nM
- IC50 [3]: 1 nM

SMILES: O=S(=O)(Nc1ccc(F)cc1F)c1cncc(-c2ccc3nccc(-c4ccncc4)c3c2)c1
- AUC/dose [4]: 920 ng·h/mL/mg/kg
- IC50 [2]: 45 nM
- IC50 [3]: 1 nM

SMILES: c1cc(-c2ccnc3ccc(-c4ccc5[nH]ncc5c4)cc23)ccn1
- IC50 [2]: 2700 nM
- IC50 [3]: 73 nM

SMILES: c1cncc(-c2ccc3nccc(-c4ccncc4)c3c2)c1
- IC50 [2]: > 29300 nM
- IC50 [3]: 260 nM

SMILES: c1ccc(-c2ccc3nccc(-c4ccncc4)c3c2)cc1
- IC50 [2]: 8080 nM
- IC50 [3]: 1800 nM

SMILES: O=S(=O)(Nc1cncc(-c2ccc3nccc(-c4ccncc4)c3c2)c1)c1ccc(F)cc1F
- AUC/dose [4]: 1100 ng·h/mL/mg/kg
- IC50 [2]: 7 nM
- IC50 [3]: 0.1 nM

SMILES: O=C1NC(=O)/C(=C/c2ccc3nccc(-c4ccncc4)c3c2)S1 [GSK-1059615]
- IC50 [2]: 40 nM
- IC50 [3]: 2 nM

SMILES: COc1ncc(-c2ccc3nccc(-c4ccnnc4)c3c2)cc1NS(=O)(=O)c1ccc(F)cc1F [OMIPALISIB]
- IC50 [5]: > 25000 nM
- Activity [6]: Active
- Activity [7]: Dose-Dependent Effect
- half-life [8]: 2.1 h
- bioavailability [9]: 81%
- Activity [10]: 46%
- bioavailability [11]: 80%
- Activity [12]: 79%
- IC50 [13]: > 25000 nM
- half-life [14]: 1.3 h
- Activity [15]: Non-Toxic
- AUC/dose [16]: 1100 ng·h/mL/mg/kg
- half-life [17]: 3.5 h
- Activity [18]: 47%
- AUC/dose [19]: 2300 ng·h/mL/mg/kg
- IC50 [20]: 3 nM
- Activity [21]: 93%
- Activity [22]: 98%
- inhibition [23]: Active
- AUC/dose [24]: 2400 ng·h/mL/mg/kg
- AUC/dose [4]: 6100 ng·h/mL/mg/kg
- Vd [25]: 1 L/kg
- bioavailability [26]: 49%
- clearance [27]: 3.6 mL/min/kg
- clearance [28]: 5.8 mL/min/kg
- IC50 [29]: 2.4 nM
- inhibition [30]: Active
- bioavailability [31]: 100%
- Vd [32]: 0.7 L/kg
- IC50 [33]: > 25000 nM
- half-life [34]: 6.2 h
- IC50 [35]: 0.28 nM
- IC50 [36]: > 25000 nM
- IC50 [37]: 0.41 nM
- clearance [38]: 10 mL/min/kg
- Activity [39]: Active
- Vd [40]: 1.1 L/kg
- Vd [41]: 0.8 L/kg
- IC50 [42]: > 25000 nM
- clearance [43]: 2.3 mL/min/kg
